Data reported in ChEMBL document CHEMBL3822431, “Hydroxychalcone inhibitors of Streptococcus mutans glucosyl transferases and biofilms as potential anticaries agents” (Bioorg Med Chem Lett, 2016).
The source made the active and inactive calls. No cut-off for these calls is given here.

Tests used:
Streptococcus mutans [1] = experiment: Growth inhibition of Streptococcus mutans UA159 at 200 uM after 24 hrs; type: organism-based; details: for growth inhibition (GI): streptococcus mutans, […], 24 h, 200 µM; for inhibition at 200 µM: Streptococcus mutans, UA159, 24 h, read-out: GI
Method in brief: (§1)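 S. mutans UA159, S. sanguinis or S. gordonii co-incubated with compound at various concentrations; growth read as OD470; inhibition expressed relative to DMSO.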

Streptococcus mutans [2] = experiment: Inhibition of biofilm formation of Streptococcus mutans UA159 at 200 uM after 16 hrs by crystal violet staining; type: functional; details: for inhibition at 200 µM: UA159, 16 h
Method in brief: (§2)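 S. mutans UA159 co-incubated with compound at various concentrations; biofilm quantified by crystal violet protocol, read at OD562.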

Streptococcus mutans [3] = experiment: Inhibition of biofilm formation of Streptococcus mutans UA159 after 16 hrs by crystal violet staining based serial dilution method; type: functional, organism-based; method in brief: as §2
Streptococcus mutans [4] = experiment: Growth inhibition of Streptococcus mutans UA159 after 16 hrs; type: organism-based
Method in brief: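 S. mutans UA159 co-incubated with compound at various concentrations; growth measured at OD470.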

Streptococcus mutans [5] = experiment: Selectivity index, ratio of growth inhibition IC50 for Streptococcus mutans UA159 to biofilm inhibition IC50 for Streptococcus mutans UA159
Streptococcus sanguinis = experiment: Growth inhibition of Streptococcus sanguinis SK36 at 200 uM after 24 hrs; details: SK36, 24 h, read-out: GI; method in brief: as §1
Streptococcus gordonii = experiment: Growth inhibition of Streptococcus gordonii at 200 uM after 24 hrs; type: organism-based; details: read-out: GI; method in brief: as §1
Streptococcus mutans [6] = experiment: Inhibition of biofilm formation of Streptococcus mutans UA159 at 25 to 100 uM by Syto9 staining based assay; type: functional, organism-based
Method in brief: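 S. mutans UA159 wild type co-incubated with compound at various concentrations; resulting biofilms stained with Syto9 and examined by microscopy.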

[7] = target: T1, Glucosyltransferase-SI (Streptococcus mutans serotype c (strain ATCC 700610 / UA159)) (UniProt P13470); experiment: Inhibition of Wild-type Streptococcus mutans UA159 glucosyltransferase C at 50 uM by coomassie blue staining based SDS-PAGE method
T1 sequence (whole entry): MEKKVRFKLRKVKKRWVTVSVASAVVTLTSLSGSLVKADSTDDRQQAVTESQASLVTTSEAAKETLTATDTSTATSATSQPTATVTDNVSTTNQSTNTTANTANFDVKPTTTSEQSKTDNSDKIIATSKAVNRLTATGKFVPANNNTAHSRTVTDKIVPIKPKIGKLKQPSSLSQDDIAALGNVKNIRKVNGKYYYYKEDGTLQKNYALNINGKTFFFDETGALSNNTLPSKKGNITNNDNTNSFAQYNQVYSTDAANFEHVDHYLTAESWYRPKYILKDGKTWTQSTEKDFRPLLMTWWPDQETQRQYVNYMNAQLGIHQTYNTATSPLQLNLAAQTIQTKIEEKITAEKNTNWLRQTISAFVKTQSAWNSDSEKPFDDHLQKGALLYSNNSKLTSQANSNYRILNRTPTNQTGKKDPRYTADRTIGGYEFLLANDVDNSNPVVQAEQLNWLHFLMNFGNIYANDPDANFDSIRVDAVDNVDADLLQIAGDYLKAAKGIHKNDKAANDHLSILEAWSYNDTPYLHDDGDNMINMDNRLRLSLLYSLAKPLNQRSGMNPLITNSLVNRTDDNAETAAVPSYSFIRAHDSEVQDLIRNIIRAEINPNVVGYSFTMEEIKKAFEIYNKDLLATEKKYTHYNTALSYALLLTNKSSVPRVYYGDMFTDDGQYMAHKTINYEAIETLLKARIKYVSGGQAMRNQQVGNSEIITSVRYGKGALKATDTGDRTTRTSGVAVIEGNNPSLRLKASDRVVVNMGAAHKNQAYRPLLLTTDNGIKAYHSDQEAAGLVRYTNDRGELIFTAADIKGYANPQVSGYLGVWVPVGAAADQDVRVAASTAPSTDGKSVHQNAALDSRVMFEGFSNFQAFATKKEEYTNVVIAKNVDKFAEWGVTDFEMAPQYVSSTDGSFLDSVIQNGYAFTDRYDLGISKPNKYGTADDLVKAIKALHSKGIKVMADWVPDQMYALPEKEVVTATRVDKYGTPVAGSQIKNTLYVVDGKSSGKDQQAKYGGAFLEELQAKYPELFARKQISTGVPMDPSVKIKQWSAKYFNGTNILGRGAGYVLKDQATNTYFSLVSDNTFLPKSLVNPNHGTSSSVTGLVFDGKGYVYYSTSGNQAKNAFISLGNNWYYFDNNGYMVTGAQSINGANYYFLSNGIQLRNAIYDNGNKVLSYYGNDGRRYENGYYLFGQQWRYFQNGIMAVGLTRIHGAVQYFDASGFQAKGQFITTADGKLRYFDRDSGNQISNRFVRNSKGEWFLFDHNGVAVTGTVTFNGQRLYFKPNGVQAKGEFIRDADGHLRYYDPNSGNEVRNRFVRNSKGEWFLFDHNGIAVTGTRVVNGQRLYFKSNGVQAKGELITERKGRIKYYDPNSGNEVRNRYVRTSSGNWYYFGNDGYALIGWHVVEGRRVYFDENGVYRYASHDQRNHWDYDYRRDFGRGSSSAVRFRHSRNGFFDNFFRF
Method in brief: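 Compound (50 µM) added to overnight S. mutans UA159 wild-type cultures; Gtfs collected and concentrated from supernatants, run on SDS-PAGE in duplicate; one gel Coomassie blue stained for protein levels.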

[8] = target: T1, Glucosyltransferase-SI (Streptococcus mutans serotype c (strain ATCC 700610 / UA159)); experiment: Inhibition of Wild-type Streptococcus mutans UA159 glucosyltransferase C at 50 uM by zymography
Method in brief: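 Compound (50 µM) added to overnight S. mutans UA159 wild-type cultures; Gtfs concentrated from supernatants, run on duplicate SDS-PAGE; second gel used for zymogram, glucan band intensity taken as Gtf activity.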

[9] = Streptococcus mutans, UA159, 16 h, read-out: IC50
[10] = Streptococcus mutans, UA159, 16 h

**Q.** How did the “growth inhibition (GI)” value (Streptococcus mutans [1]) turn out when `COc1cc(/C=C/C(=O)c2ccc(O)cc2)cc(OC)c1OC` was run?
**A.** Not Active

**Q.** For `COc1ccc(/C=C/C(=O)c2ccc3c(c2)OCO3)cc1O`, which “growth inhibition (GI)” value (Streptococcus mutans [1]) is on record?
**A.** Not Active

**Q.** And the inhibition (Streptococcus mutans [2])?
**A.** inactive

**Q.** For `O=C(/C=C/c1cc(O)c(O)cc1O)c1ccccc1O` (stereo in doubt; 18c), which IC50 (Streptococcus mutans [3]) is on record?
**A.** 224 µM

**Q.** What about the IC50 (Streptococcus mutans [4]; [9]) of the same compound?
**A.** 323 µM

**Q.** And the “Ratio IC50” value (Streptococcus mutans [5])?
**A.** 1.5

**Q.** `O=C(/C=C/c1ccc(O)cc1O)c1cccc(O)c1` (stereo in doubt; 9) [listing 1 of 2 here] was tested. Which inhibition at 200 µM (Streptococcus mutans [1]) did it give?
**A.** 10%

**Q.** And the IC50 (Streptococcus mutans [3])?
**A.** 32 µM

**Q.** What about the IC50 (Streptococcus mutans [4]) of the same compound?
**A.** Not Active

**Q.** And the inhibition at 200 µM (Streptococcus mutans [2])?
**A.** 93%

**Q.** What about the inhibition at 200 µM (Streptococcus sanguinis) of the same compound?
**A.** 10%

**Q.** What about the inhibition at 200 µM (Streptococcus gordonii) of the same compound?
**A.** 10%

**Q.** What does the source list for `COc1cc(/C=C/C(=O)c2ccccc2O)ccc1O`?
**A.** inhibition at 200 µM (Streptococcus mutans [1]): 85%; IC50 (Streptococcus mutans [3]; [10]): 61 µM; IC50 (Streptococcus mutans [4]; [9]): 44 µM; inhibition at 200 µM (Streptococcus mutans [2]): 86%

**Q.** What does the source list for `O=C(/C=C/c1ccc(O)cc1O)c1cccc(O)c1` (stereo in doubt; 9) [listing 2 of 2 here]?
**A.** inhibition (Streptococcus mutans [3]): Dose-dependent effect; inhibition (Streptococcus mutans [6]): Active

**Q.** How did the inhibition [7] turn out when `O=C(/C=C/c1cc(O)c(O)cc1O)c1ccccc1O` (stereo in doubt; 18d) [listing 1 of 2 here] was run?
**A.** Active

**Q.** What about the inhibition [8] of the same compound?
**A.** Active

**Q.** How did the inhibition at 200 µM (Streptococcus mutans [1]) turn out when `COc1ccc(/C=C/C(=O)c2cc(O)ccc2O)cc1` was run?
**A.** 76%

**Q.** And the inhibition at 200 µM (Streptococcus mutans [2])?
**A.** 87%

**Q.** What does the source list for `O=C(/C=C/c1ccccc1O)c1ccc(O)cc1O`?
**A.** growth inhibition (GI) (Streptococcus mutans [1]): Not Active; inhibition (Streptococcus mutans [2]): inactive

**Q.** Which inhibition at 200 µM (Streptococcus mutans [1]) does the source give for `COc1ccc(/C=C/C(=O)c2ccc(OC)c(OC)c2)cc1O` here?
**A.** 30%

**Q.** What about the inhibition at 200 µM (Streptococcus mutans [2]) of the same compound?
**A.** 27%

**Q.** Which inhibition at 200 µM (Streptococcus mutans [1]) does the source give for `O=C(/C=C/c1ccc(O)cc1)c1ccccc1O` here?
**A.** 48%

**Q.** What about the inhibition at 200 µM (Streptococcus mutans [2]) of the same compound?
**A.** 27%

**Q.** With `COc1ccc(/C=C/C(=O)c2cc(N(C)C)c(O)c(N(C)C)c2)cc1` as the compound, how does the “growth inhibition (GI)” value (Streptococcus mutans [1]) read?
**A.** Not Active

**Q.** What about the inhibition (Streptococcus mutans [2]) of the same compound?
**A.** inactive

**Q.** What does the source list for `O=C(/C=C/c1cc(Cl)cc(Cl)c1O)c1cccc(O)c1`?
**A.** inhibition at 200 µM (Streptococcus mutans [1]): 82%; inhibition at 200 µM (Streptococcus mutans [2]): 81%

**Q.** For `O=C(/C=C/c1ccccc1)c1ccc(O)cc1O` [2',4'-DIHYDROXYCHALCONE], which “growth inhibition (GI)” value (Streptococcus mutans [1]) is on record?
**A.** Not Active

**Q.** What about the inhibition (Streptococcus mutans [2]) of the same compound?
**A.** inactive

**Q.** How did the inhibition at 200 µM (Streptococcus mutans [1]) turn out when `O=C(/C=C/c1cccc(O)c1)c1ccccc1O` was run?
**A.** 86%

**Q.** What about the IC50 (Streptococcus mutans [3]; [10]) of the same compound?
**A.** 64 µM

**Q.** What about the IC50 (Streptococcus mutans [4]; [9]) of the same compound?
**A.** 32 µM

**Q.** And the inhibition at 200 µM (Streptococcus mutans [2])?
**A.** 84%

**Q.** With `O=C(/C=C/c1ccccc1O)c1cccc(O)c1` as the compound, how does the “growth inhibition (GI)” value (Streptococcus mutans [1]) read?
**A.** Not Active

**Q.** With `O=C(/C=C/c1ccc(O)cc1O)c1cccc(O)c1` (stereo in doubt; 9a) as the compound, how does the IC50 (Streptococcus mutans [3]) read?
**A.** 68 µM

**Q.** And the “Ratio IC50” value (Streptococcus mutans [5])?
**A.** 9.4

**Q.** Which results are given for `O=C(/C=C/c1cc(O)c(O)cc1O)c1ccccc1O` (stereo in doubt; 18d) [listing 2 of 2 here]?
**A.** IC50 (Streptococcus mutans [3]): 76 µM; IC50 (Streptococcus mutans [4]; read-out: IC50): 376 µM; Ratio IC50 (Streptococcus mutans [5]): 4.9

**Q.** With `COc1cc(C(=O)/C=C/c2ccccc2O)ccc1O` as the compound, how does the inhibition at 200 µM (Streptococcus mutans [1]) read?
**A.** 71%

**Q.** And the IC50 (Streptococcus mutans [3]; [10])?
**A.** 34 µM

**Q.** And the IC50 (Streptococcus mutans [4]; [9])?
**A.** 40 µM

**Q.** And the inhibition at 200 µM (Streptococcus mutans [2])?
**A.** 85%
